Screens deposited in PubChem by Broad Institute.
miR122 inh: blocks miR-122 activity in Huh7 sensor cells. Huh7 miR-122 Renilla luciferase sensor, 48 h; neutral wells = 0, positive control = 100. activation (reporter increase), % at 12.5 µM. hit rate 0.3% among 340,000. AID 602342;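 active means mean replicate activation score at least 90 and every replicate individually at or above 90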;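 further: higher luciferase means less miR-122 activity so hits act as miR-122 inhibitors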
dFosB activator: activators of mouse delta FosB homodimer; P13346; purified delta FosB, TAMRA-CDK5 oligo fluorescence polarization; percent of positive-control signal above neutral wells; activation, % at 25 µM; hit rate 0.99% among 340,000;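 active means mean activation above about 17%, with every replicate also reaching it, limit read from the data, passing the limit was not always enough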
Cneo AK release: causes C. neoformans cell lysis | adenylate kinase release luminescence, 4 h; normalised: neutral wells 0, clomiphene wells 100 | lysis activity, % at 15 µM | hit rate 0.2% among 360,000 | AID 651654;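 active means mean lysis activity across replicates of at least 80%, whatever share of replicates individually reach that level; inactive means mean lysis activity below 80%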
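Assay system: C. neoformans cells. Amount: yeast cell density of 5 × 10^6 cells/mL. Technique: AK luminescence. Buffer or medium: YPD. Times: static 4 h at 37 °C with compound, 1 h detection. Dosing: single-point compound dose. Read-out: lysis from increased AK signal.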
Rtt109 HAT inh: blocks Candida albicans Rtt109/Vps75 acetyltransferase activity | Q5AAJ8 | purified Rtt109/Vps75, ThioGlo CoA-SH fluorescence, 4 h | inhibition, % at 34.9 µM | hit rate 0.16% among 330,000;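 active means inhibition of at least 50% in every replicate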
Target sequence (Q5AAJ8 whole entry, looked up): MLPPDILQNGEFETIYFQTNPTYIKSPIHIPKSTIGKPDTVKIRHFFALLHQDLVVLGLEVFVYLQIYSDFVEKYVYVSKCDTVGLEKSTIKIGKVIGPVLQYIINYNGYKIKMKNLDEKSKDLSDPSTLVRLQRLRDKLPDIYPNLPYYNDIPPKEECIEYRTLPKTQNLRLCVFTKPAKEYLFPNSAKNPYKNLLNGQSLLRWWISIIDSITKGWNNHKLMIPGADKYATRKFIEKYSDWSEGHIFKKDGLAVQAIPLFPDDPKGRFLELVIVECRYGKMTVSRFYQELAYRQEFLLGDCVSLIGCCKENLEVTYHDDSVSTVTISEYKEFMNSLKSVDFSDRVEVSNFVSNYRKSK
HIV Env fusion: HIV envelope-mediated fusion inhibition; AID 651610; hit rate 1.1% among 360,000; inhibition, % at 12.3 µM; HeLa-JRFL Env/CEM21 cell fusion, luciferase;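 active means mean replicate inhibition score of at least 50 and every replicate individually at or above 50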
GSIS activator: primary screen for activators of insulin secretion dependent on glucose, INS-1E cells, GLuc reporter luminescence; INS-1E GLuc reporter insulin secretion, 2-3 h; activation, % at 16.6 µM; hit rate 0.61% among 370,000; AID 743287;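 active means lowest replicate activation of at least 40%, so every replicate reaches that level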
Large screens that a line does not name were inactive; [ ] = remark or other dose. This is a sample that favours compounds with a hit; in the whole collection about 2.4% have one here.

N#C[C@@H]1[C@H](c2ccc(-c3cccc(F)c3)cc2)[C@H](CO)N1C(=O)c1cccnc1	HIV Env fusion 66[16.7 µM] (no result: miR122 inh, dFosB activator, Rtt109 HAT inh)
Cc1cccc(NC(=O)c2cc3n(n2)C(C(F)(F)F)CC(c2ccc4c(c2)OCO4)N3)c1 (stereo not given)	HIV Env fusion 106 (no result: miR122 inh, Cneo AK release)
CCOc1ccc(CCNC(=O)COC(=O)c2ccccc2O)cc1OCC	none
COc1ccc(NC(=O)Nc2ccc3c(c2)[C@@H]2C[C@@H](CC(=O)N(C)C)O[C@H](CO)[C@@H]2O3)cc1	none (no result: dFosB activator, Rtt109 HAT inh, HIV Env fusion)
CC(C)NC(=O)N1CC[C@@H]2[C@H]1c1cc(-c3cccc(F)c3)ccc1N(C)[C@@H]2CO	none (no result: dFosB activator, Rtt109 HAT inh, HIV Env fusion)
O=C(C[C@H]1C[C@H]2c3cc(NC(=O)c4cccnc4)ccc3O[C@H]2[C@H](CO)O1)NCc1ccncc1	none (no result: dFosB activator, Rtt109 HAT inh, HIV Env fusion)
Cc1ccc(NS(=O)(=O)c2cc(Br)cnc2N)cc1C	miR122 inh 144
Cc1ccc(C(=O)Cn2nnc3ccccc32)cc1[N+](=O)[O-]	none (no result: GSIS activator)
CN(C)c1nc(N/N=C/c2ccccc2O)nc(Nc2ccc(F)cc2)n1	dFosB activator 60 (no result: miR122 inh, Cneo AK release, Rtt109 HAT inh)
CCN(CC)CCn1c(=N)n(CC(O)COc2ccccc2)c2ccccc21 (stereo not given)	GSIS activator 51
C[C@@H]1CN(C)C(=O)c2cc(N(C)C)ccc2O[C@H]1CN(C)C	none (no result: miR122 inh, dFosB activator, Cneo AK release, Rtt109 HAT inh, HIV Env fusion)
O=C(C[C@@H]1CC[C@H](NC(=O)c2ccc3c(c2)OCO3)[C@H](CO)O1)NC1Cc2ccccc2C1	none (no result: dFosB activator, Rtt109 HAT inh)
CCCNC(=O)N1[C@H](C#N)[C@H](c2ccc(-c3cccnc3)cc2)[C@@H]1CO	HIV Env fusion 64[16.7 µM] (no result: miR122 inh, dFosB activator, Rtt109 HAT inh)
CO[C@H]1CN(C)C(=O)c2cc(NC(=O)c3ccc(F)cc3)ccc2OC[C@@H](C)N(Cc2cocn2)C[C@@H]1C	none (no result: miR122 inh, dFosB activator, Rtt109 HAT inh)
C[C@H](NC(=O)C[C@H]1CC[C@@H](NC(=O)C2CC2)[C@@H](CO)O1)c1ccccc1	none (no result: miR122 inh, dFosB activator, Rtt109 HAT inh)
C[C@@H]1CN([C@H](C)CO)S(=O)(=O)c2ccc(C#CC(C)(C)O)cc2O[C@@H]1CN(C)C(=O)C1CCCCC1	none (no result: dFosB activator, Rtt109 HAT inh)
CC(=O)N1CCN(c2ccc(NC(=O)COc3ccc(Cl)cc3Cl)cc2)CC1	HIV Env fusion 52.8 (no result: GSIS activator)
CCC(=O)N1CCN(c2ccccc2NC(=S)NC(=O)c2cccc([N+](=O)[O-])c2)CC1	none (no result: miR122 inh, Cneo AK release, Rtt109 HAT inh)
Cc1noc(C)c1CSc1nc2sc(C)c(C)c2c(=O)n1-c1ccccc1	none (no result: HIV Env fusion, GSIS activator)
COc1ccc(OC)c(Nc2nc(NCCCN(C)C)nc(N)c2[N+](=O)[O-])c1	dFosB activator 24
CC(C)(C)C1=Nn2c(nnc2C2CCCCC2)SC1	GSIS activator 80.9
Cc1ccc(SC(CC(=O)c2ccc(F)cc2)C(=O)O)cc1 (stereo not given)	none
CCc1cc2c(NCc3ccco3)ncnc2s1	HIV Env fusion 80 (no result: GSIS activator)
Cc1cc(C)cc(NS(=O)(=O)c2cc(Br)cnc2N)c1	miR122 inh 98 (no result: GSIS activator)
O=C(CCn1c(=O)c2ccccc2n(Cc2cccnc2)c1=O)NCc1ccc2c(c1)OCO2	none (no result: HIV Env fusion)
O=C(/C=C/c1ccc(Cl)c([N+](=O)[O-])c1)Nc1ccc(N2CCCC2)cc1	dFosB activator 28 (no result: miR122 inh, Cneo AK release)
Cc1ccc(NC(=O)C2CCC(CNc3c(N4CCC(C)CC4)c(=O)c3=O)CC2)cc1F (stereo not given)	HIV Env fusion 59 (no result: miR122 inh, Cneo AK release)
CCc1nnc(NC(=O)c2ccc(-c3cc(C(F)(F)F)ccc3Cl)o2)s1	none
COCCn1c(SCC(=O)Nc2ccc(S(N)(=O)=O)cc2)nc2ccccc21	none (no result: Cneo AK release, HIV Env fusion, GSIS activator)
COc1ccc(OC)c(CN2C(=O)c3ccccc3C2c2nnnn2-c2c(C)cccc2C)c1 (stereo not given)	HIV Env fusion 68 (no result: miR122 inh, dFosB activator, Cneo AK release, Rtt109 HAT inh)
CCC1(C)Cc2ccccc2-c2nc(SC)[nH]c(=O)c21 (stereo not given)	HIV Env fusion 80, GSIS activator 60 (no result: miR122 inh, Cneo AK release, Rtt109 HAT inh)
O=C(NC(=S)Nc1ccccc1N1CCOCC1)c1cccc([N+](=O)[O-])c1	Cneo AK release 258 (no result: miR122 inh)
COCCn1c(SCC(=O)Nc2ccc(Cl)c(S(=O)(=O)N(C)C)c2)nc2ccccc21	HIV Env fusion 60 (no result: GSIS activator)
COc1cccc(-c2c(C(=O)N/N=C/c3sccc3C)nnn2-c2nonc2N)c1	none (no result: miR122 inh)
O=C(NN=Cc1ccccc1Cl)c1cccc2ccccc12	GSIS activator 80 (no result: miR122 inh, Cneo AK release)
C[C@@H]1CN([C@@H](C)CO)C(=O)c2cc(C#CCc3ccccc3)cnc2O[C@@H]1CN(C)C(=O)C1CCC1	none (no result: dFosB activator, Rtt109 HAT inh)
O=C(c1cccnc1)N1CCCCN2[C@H](CO)[C@H](c3ccc(C#Cc4ccccc4)cc3)[C@@H]2C1	none (no result: dFosB activator, Rtt109 HAT inh, HIV Env fusion, GSIS activator)
